# Source: ChEMBL document CHEMBL4699593, “Identification of 2,4-Disubstituted Imidazopyridines as Hemozoin Formation Inhibitors with Fast-Killing Kinetics and In Vivo Efficacy in the Plasmodium falciparum NSG Mouse Model” (J Med Chem, 2020)
# Activity calls are given as the source filed them. The calls are words filed in the database; no cut-off is given here.
# Key:
# [1] = Dose normalized Cmax in Plasmodium falciparum 3D70087/N9 infected NSG mouse at 1.5 mg/kg, po by LC-MS/MS analysis; format: ADME, organism-based; details: in vivo
# How it was run: (§1)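 Oral (PO) dosing of NSG (NODscidIL2Rγnull) mice infected with P. falciparum. Cmax and AUC0–24 are taken from the infected-mouse PK analysis and are also expressed divided by dose.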
# [2] = Dose normalized AUC (0 to 24 hrs) in Plasmodium falciparum 3D70087/N9 infected NSG mouse at 100 mg/kg, po by LC-MS/MS analysis; format: ADME, organism-based; details: in vivo; how it was run: as §1
# [3] = AUC (0 to t) in Balb/C mouse at 20 mg/kg, po by LC-MS/MS analysis; format: ADME, organism-based; parameters: dose 20 mg/kg; details: in vivo
# How it was run: (§2)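 Healthy Balb/c mice dosed i.v. or orally. Parameters come from non-compartmental analysis of compound concentration over time. […] Clearance is blood clearance (CL_b).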
# [4] = AUC (0 to 24 hrs) in Plasmodium falciparum 3D70087/N9 infected NSG mouse at 50 mg/kg, po by LC-MS/MS analysis; format: ADME, organism-based; parameters: time < 24 hr, route oral, dose 50 mg/kg; details: in vivo; how it was run: as §1
# [5] = AUC in Plasmodium falciparum infected NSG mouse at 62 mg/kg, po by LC-MS/MS analysis; format: ADME, organism-based; parameters: dose 62 mg/kg; details: in vivo
# [6] = Oral bioavailability in Balb/C mouse at 20 mg/kg by LC-MS/MS analysis; format: ADME, organism-based; details: in vivo
# How it was run: (§3)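 Healthy Balb/c mice were given the compound i.v. or orally. Parameters come from non-compartmental analysis: AUC from 0 h to t_last, blood clearance, volume at steady state, terminal half-life, Tmax. Oral bioavailability F is derived from the i.v. and p.o. data.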
# CHO = assay: Cytotoxicity against CHO cells assessed as reduction in cell viability by MTT assay; format: cell-based, Cricetulus griseus; details: chinese hamster
# How it was run: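 Cytotoxicity was measured in Chinese hamster ovary (CHO) cells and reported as CC50. The selectivity index is CC50 divided by NF54 IC50.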
# [7] = Dose normalized AUC (0 to 24 hrs) in Plasmodium falciparum 3D70087/N9 infected NSG mouse at 50 mg/kg, po by LC-MS/MS analysis; format: ADME, organism-based; details: in vivo; how it was run: as §1
# [8] = Aqueous solubility of compound in phosphate buffer saline at pH 6.5 incubated for 20 hrs under shaking condition by shake-flask method based HPLC-DAD analysis; format: physicochemical; details: phosphate buffered saline
# How it was run: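 Equilibrium aqueous solubility was measured at pH 6.5 using a miniaturized shake-flask method.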
# [9] = Clearance in Balb/C mouse blood at 2 mg/kg, iv by LC-MS/MS analysis; format: ADME, organism-based; details: whole blood; how it was run: as §2
# Plasmodium falciparum [10] = assay: Antimalarial activity against asexual blood stage Plasmodium falciparum assessed as time required to show 99.9% reduction of parasitemia at 10 times IC50; format: functional
# [11] = Cmax in Plasmodium falciparum 3D70087/N9 infected NSG mouse at 200 mg/kg, po by LC-MS/MS analysis; format: ADME, organism-based; parameters: route oral, dose 200 mg/kg; details: in vivo; how it was run: as §1
# [12] = AUC (0 to 24 hrs) in Plasmodium falciparum 3D70087/N9 infected NSG mouse at 1.5 mg/kg, po by LC-MS/MS analysis; format: ADME, organism-based; parameters: time < 24 hr, route oral, dose 1.5 mg/kg; details: in vivo; how it was run: as §1
# [13] = Dose normalized AUC (0 to 24 hrs) in Plasmodium falciparum 3D70087/N9 infected NSG mouse at 1.5 mg/kg, po by LC-MS/MS analysis; format: ADME, organism-based; details: in vivo; how it was run: as §1
# [14] = Tmax in Plasmodium falciparum 3D70087/N9 infected NSG mouse at 5 mg/kg, po by LC-MS/MS analysis; format: ADME, organism-based; details: in vivo
# How it was run: (§4)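 P. falciparum-infected NSG mice received escalating single oral doses of 1.5, 5, 15, 50 and 100 mg/kg.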
# [15] = Dose normalized Cmax in Plasmodium falciparum 3D70087/N9 infected NSG mouse at 5 mg/kg, po by LC-MS/MS analysis; format: ADME, organism-based; details: in vivo; how it was run: as §4
# Plasmodium falciparum [16] = assay: Antiplasmodial activity against multidrug-sensitive asexual blood stage Plasmodium falciparum NF54 strain assessed as reduction in parasite growth after 72 hrs by NBT reagent based LDH assay; format: functional, organism-based; details: NF54, 72 h
# [17] = Tmax in Balb/C mouse at 20 mg/kg, po by LC-MS/MS analysis; format: ADME, organism-based; details: in vivo; how it was run: as §3
# [18] = AUC (0 to 24 hrs) in Plasmodium falciparum 3D70087/N9 infected NSG mouse at 5 mg/kg, po by LC-MS/MS analysis; format: ADME, organism-based; parameters: time < 24 hr, route oral, dose 5 mg/kg; details: in vivo; how it was run: as §1
# [19] = Tmax in Plasmodium falciparum 3D70087/N9 infected NSG mouse at 15 mg/kg, po by LC-MS/MS analysis; format: ADME, organism-based; details: in vivo; how it was run: as §4
# [20] = Dose normalized Cmax in Plasmodium falciparum 3D70087/N9 infected NSG mouse at 50 mg/kg, po by LC-MS/MS analysis; format: ADME, organism-based; details: in vivo; how it was run: as §4
# [21] = AUC (0 to 24 hrs) in Plasmodium falciparum 3D70087/N9 infected NSG mouse at 200 mg/kg, po by LC-MS/MS analysis; format: ADME, organism-based; parameters: time < 24 hr, route oral, dose 200 mg/kg; details: in vivo; how it was run: as §1
# [22] = Dose normalized Cmax in Plasmodium falciparum 3D70087/N9 infected NSG mouse at 200 mg/kg, po by LC-MS/MS analysis; format: ADME, organism-based; details: in vivo; how it was run: as §1
# [23] = Cmax in Plasmodium falciparum 3D70087/N9 infected NSG mouse at 50 mg/kg, po by LC-MS/MS analysis; format: ADME, organism-based; parameters: route oral, dose 50 mg/kg; details: in vivo; how it was run: as §1
# [24] = biological target: Voltage-gated inwardly rectifying potassium channel KCNH2 (Homo sapiens, UniProt Q12809); assay: Inhibition of human ERG by patch clamp method
# [25] = Dose normalized Cmax in Plasmodium falciparum 3D70087/N9 infected NSG mouse at 100 mg/kg, po by LC-MS/MS analysis; format: ADME, organism-based; details: in vivo; how it was run: as §1
# Plasmodium falciparum [26] = assay: Antiplasmodial activity against early stage (I to III) Plasmodium falciparum NF54 gametocytes at 5 uM incubated for 48 hrs under hypoxia condition by luciferase reporter gene assay relative to control; format: functional
# hERG = assay: Selectivity index, ratio of IC50 for inhibition of human ERG by patch clamp method to IC50 for antiplasmodial activity against multidrug-sensitive asexual blood stage Plasmodium falciparum NF54; format: toxicity; details: read-out: Ratio IC50
# [27] = Cmax in Plasmodium falciparum 3D70087/N9 infected NSG mouse at 15 mg/kg, po by LC-MS/MS analysis; format: ADME, organism-based; parameters: route oral, dose 15 mg/kg; details: in vivo; how it was run: as §1
# [28] = Drug metabolism in mouse blood assessed as N-demethylation by LC-MS/MS analysis; format: ADME, tissue-based
# Plasmodium falciparum [29] = assay: Antimalarial activity against Plasmodium falciparum 3D70087/N9 infected in NOD-SCID IL2Rgamma null mouse assessed as parasitemia at 50 mg/kg, po qd administered for 4 days measured on day 6 post-infection by microscopy based flow cytometry; format: functional, organism-based; details: time 4.0 day
# How it was run: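 NSG mice were infected with P. falciparum and given oral compound once daily for 4 days at 50 mg/kg, starting three days after inoculation. Parasitemia was followed to day 6 post-infection against the limit of detection.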
# [30] = Cmax in Plasmodium falciparum 3D70087/N9 infected NSG mouse at 1.5 mg/kg, po by LC-MS/MS analysis; format: ADME, organism-based; parameters: route oral, dose 1.5 mg/kg; details: in vivo; how it was run: as §1
# [31] = Dose normalized Cmax in Plasmodium falciparum 3D70087/N9 infected NSG mouse at 15 mg/kg, po by LC-MS/MS analysis; format: ADME, organism-based; details: in vivo; how it was run: as §1
# Plasmodium falciparum [32] = assay: Antiplasmodial activity against early ring-stage synchronized Plasmodium falciparum assessed as increase in free heme after 32 hrs by Giemsa-staining based haemocytometric counting method; format: functional, organism-based
# How it was run: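 Whole-parasite cell fractionation assay run as a dose response. Free heme and hemozoin were measured intracellularly across increasing compound concentrations.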
# Plasmodium falciparum [33] = assay: Antimalarial activity against asexual blood stage Plasmodium falciparum assessed as reduction in parasitemia by measuring log parasite reduction ratio at 10 times IC50; format: functional
# Sequence of Voltage-gated inwardly rectifying potassium channel KCNH2 (Q12809 whole entry): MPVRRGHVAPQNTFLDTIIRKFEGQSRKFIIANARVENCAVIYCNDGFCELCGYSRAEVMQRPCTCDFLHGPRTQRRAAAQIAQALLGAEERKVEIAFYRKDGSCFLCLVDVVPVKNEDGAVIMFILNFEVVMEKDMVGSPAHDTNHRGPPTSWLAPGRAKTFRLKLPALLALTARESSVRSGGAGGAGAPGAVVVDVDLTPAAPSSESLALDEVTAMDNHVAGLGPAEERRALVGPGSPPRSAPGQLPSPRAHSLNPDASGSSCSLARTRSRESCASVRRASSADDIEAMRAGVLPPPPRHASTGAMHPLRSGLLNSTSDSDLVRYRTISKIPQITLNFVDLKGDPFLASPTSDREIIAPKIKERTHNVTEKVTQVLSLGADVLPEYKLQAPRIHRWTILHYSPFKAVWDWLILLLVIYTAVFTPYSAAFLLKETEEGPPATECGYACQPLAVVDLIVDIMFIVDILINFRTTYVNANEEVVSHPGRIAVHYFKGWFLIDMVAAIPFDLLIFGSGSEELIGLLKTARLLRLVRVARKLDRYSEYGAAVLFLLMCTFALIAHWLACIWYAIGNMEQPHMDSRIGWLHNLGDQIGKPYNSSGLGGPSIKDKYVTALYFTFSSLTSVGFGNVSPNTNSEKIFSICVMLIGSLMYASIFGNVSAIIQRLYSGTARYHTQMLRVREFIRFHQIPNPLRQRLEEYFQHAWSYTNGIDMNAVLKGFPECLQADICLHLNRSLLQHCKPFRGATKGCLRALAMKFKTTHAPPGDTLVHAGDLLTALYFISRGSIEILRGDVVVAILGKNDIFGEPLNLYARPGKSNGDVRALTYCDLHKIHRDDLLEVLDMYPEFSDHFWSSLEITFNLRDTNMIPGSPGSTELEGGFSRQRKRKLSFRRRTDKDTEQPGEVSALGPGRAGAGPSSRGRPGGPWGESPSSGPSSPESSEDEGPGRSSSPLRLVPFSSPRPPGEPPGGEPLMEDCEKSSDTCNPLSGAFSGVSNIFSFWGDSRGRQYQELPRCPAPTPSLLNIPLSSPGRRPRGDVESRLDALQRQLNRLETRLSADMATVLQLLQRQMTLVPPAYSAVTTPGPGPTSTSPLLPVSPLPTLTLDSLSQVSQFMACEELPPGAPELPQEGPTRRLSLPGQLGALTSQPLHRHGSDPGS
smiles,measurement,setting,value
CN1CCN(CC2CCN(c3nccc4[nH]c(-c5cc(F)cc(F)c5)nc34)CC2)CC1,Cmax/dose,[1],0.03 µM·kg/mg
same,AUC/dose,[2],51 µM·kg·min/mg
same,AUCt,[3],20 µM·h
same,AUC,[4],2856 µM·min
same,AUC,[5],58.3 µM·h
same,bioavailability,[6],83%
same,CC50,CHO,23 µM
same,AUC/dose,[7],57 µM·kg·min/mg
same,solubility thermodynamic at 20 h,[8],200 µM
same,clearance,[9],20.2 mL/min/kg
same,Time,Plasmodium falciparum [10],31 h
same,Cmax,[11],2840 nM
same,AUC,[12],46 µM·min
same,AUC/dose,[13],31 µM·kg·min/mg
same,Tmax,[14],2.5 h
same,Cmax/dose,[15],0.03 µM·kg/mg
same,IC50,Plasmodium falciparum [16],0.023 µM
same,Tmax,[17],1.7 h
same,AUC,[18],170 µM·min
same,Tmax,[19],6 h
same,Cmax/dose,[20],0.06 µM·kg/mg
same,AUC(0-t) at 24 h,[21],51.7 µM·h
same,Cmax/dose,[22],0.06 µM·kg/mg
same,Cmax,[23],2840 nM
same,IC50,[24],> 30 µM
same,Cmax/dose,[25],0.07 µM·kg/mg
same,inhibition at 5 µM,Plasmodium falciparum [26],< 50%
same,selectivity ratio,hERG,> 1300
same,Cmax,[27],810 nM
same,Drug metabolism,[28],Metabolite_Detected
same,Activity,Plasmodium falciparum [29],Below limit of detection
same,Cmax,[30],40 nM
same,Cmax/dose,[31],0.05 µM·kg/mg
same,Activity,Plasmodium falciparum [32],inactive
same,Ratio,Plasmodium falciparum [33],4.9
